A selection: hits, their analogues and other compounds. The true share with any hit is near 4.6%.
TAAR1 antagonist = antagonists of human TAAR1. AID 624466. Q96RJ0. inhibition, % at 3 µM. CHO RD-HGA16 TAAR1, Fluo-8 calcium fluorescence, antagonist. actives 1.5% (n = 360,000);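 active means inhibition above a per-plate cutoff, the mean inhibition of test compounds on that plate plus 3 SD, cut at about 49% in these data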;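 further: 0% = DMSO plus EC80 beta-PEA response and 100% = DMSO alone without agonist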
Target sequence (Q96RJ0 whole entry, looked up): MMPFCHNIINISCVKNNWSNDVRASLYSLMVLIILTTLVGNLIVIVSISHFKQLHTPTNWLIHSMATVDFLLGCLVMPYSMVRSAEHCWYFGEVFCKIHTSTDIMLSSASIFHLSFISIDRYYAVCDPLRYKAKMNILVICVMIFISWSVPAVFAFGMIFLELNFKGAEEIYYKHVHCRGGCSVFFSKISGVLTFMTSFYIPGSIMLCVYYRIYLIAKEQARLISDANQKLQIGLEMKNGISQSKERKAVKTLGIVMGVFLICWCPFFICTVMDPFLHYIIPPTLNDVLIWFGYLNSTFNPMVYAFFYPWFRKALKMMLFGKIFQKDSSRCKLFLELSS
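Test system – hTAAR1-expressing CHO RD-HGA16 cells, Gα16-coupled · Also added – β-PEA at EC80 concentration, post-compound challenge · Compound – 3 µM, single point · Incubation – dye loading 75 min at 37 °C, then 30 min room temperature · Measured by – Fluo-8 intracellular calcium dye fluorescence, real-time kinetic reads · Benchmarks – vehicle and agonist controls · Replicates – singlicate, one well per test compound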
GPR7 antagonist = blocks human GPR7 receptor signaling; inhibition, % at 4.4 µM; actives 1.1% (n = 290,000); GPR7-expressing cells, fluorescence antagonist assay; in the data active means inhibition above about 16%, passing the limit was not always enough;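 further: cells stimulated with the agonist NPW; 0% = agonist with vehicle and 100% = vehicle without agonist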
Target sequence (P48145 whole entry, looked up): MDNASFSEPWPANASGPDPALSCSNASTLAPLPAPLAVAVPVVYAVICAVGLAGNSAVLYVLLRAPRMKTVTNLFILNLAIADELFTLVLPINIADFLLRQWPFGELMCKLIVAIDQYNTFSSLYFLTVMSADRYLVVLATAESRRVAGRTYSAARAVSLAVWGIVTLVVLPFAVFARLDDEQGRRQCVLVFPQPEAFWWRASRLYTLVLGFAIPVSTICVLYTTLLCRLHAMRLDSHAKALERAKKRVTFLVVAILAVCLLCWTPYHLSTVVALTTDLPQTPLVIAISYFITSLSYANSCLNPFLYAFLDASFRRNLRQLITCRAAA
TAAR1 agonist = human TAAR1 agonism; Q96RJ0; CHO RD-HGA16 TAAR1, Fluo-8 calcium fluorescence; vehicle wells 0%, saturating PEA agonist 100%; activation, % at 3 µM; actives 0.99% (n = 360,000);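 active means activation above the mean activation of all test compounds in the run plus 3 SD, cut at about 38% in these data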
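System: CHO-derived RD-HGA16 cells with stable Gα16 and human TAAR1. Times: 17-24 h plating, Fluo-8 75 min 37 °C, 30 min RT. Measured by: calcium-sensitive Fluo-8 signal, excitation 470-495, emission 515-575 nm. Read-out basis: % activation relative to PEA EC100 response. Control set: DMSO and PEA EC100. Repeats: no replicates (n 1).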
OX1R antag-1 = human HCRTR1 antagonism | O43613 | CHO/OX1R cells, Fluo-8 calcium fluorescence, orexin A | inhibition, % at 5 µM | actives 0.43% (n = 330,000);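 active means inhibition above its plate's threshold, mean inhibition of all tested compounds on the plate plus 3 SD, cut at about 37% in these data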;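 further: 0% = orexin A challenge wells and 100% = SB-334867-A antagonist wells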
OX1R antag-2 = antagonists of human orexin 1 receptor (OX1R); O43613; OX1R-expressing cells, FRET antagonist read-out; inhibition, % at 6.6 µM; actives 1.8% (n = 330,000); AID 485270; in the data active means inhibition mostly above about 38%, no sharp cut-off; inactive means mostly below about 40%;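 further: 0% = agonist challenge alone and 100% = reference antagonist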
CHO parental Ca = counter-screen for OX1R antagonists: effect in parental CHO cells | parental CHO-K1, ATP-induced calcium, Fluo-8 fluorescence | inhibition, % at 5.6 µM | actives 0.63% (n = 330,000) | AID 463079;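 active means inhibition above that plate's mean sample inhibition plus 3 SD, cut at about 26% in these data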;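 further: 0% = ATP-challenged DMSO wells and 100% = DMSO wells without ATP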
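material = parental CHO cells | also added = ATP as calcium-mobilizing challenge | dosing = single point at 5.6 µM | detection = intracellular calcium via Fluo-8 no-wash fluorescent dye | read-out = % inhibition | benchmarks = low control ATP plus DMSO, high control DMSO only | repeats = one well per compound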
OX1R HTRF confirm = confirmation of human orexin 1 receptor antagonists, HTRF format. shares compounds with OX1R antag-2. OX1R-expressing cells, HTRF antagonist assay. inhibition, % at 6.6 µM. actives 49% (n = 1,800); in the data active means inhibition above about 55%;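 further: CHO cells expressing OX1R stimulated with orexin A at about EC80; 0% = agonist challenge alone and 100% = reference antagonist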
CHO-K1 HTRF = counter-screen: parental CHO-K1 HTRF response; shares compounds with OX1R antag-2; parental CHO-K1 cells, HTRF counterscreen; inhibition, % at 6.6 µM; actives 48% (n = 1,800); AID 493232; in the data active means inhibition above about 17%;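 further: 0% = agonist challenge with vehicle and 100% = vehicle alone without agonist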
The depositor's hits bear a star; . = no result shown.

SMILES	TAAR1 antagonist	GPR7 antagonist	TAAR1 agonist	OX1R antag-1	OX1R antag-2	CHO parental Ca	OX1R HTRF confirm	CHO-K1 HTRF
COC(=O)C1=C(C)N(C)C(=O)NC1c1cc2c(cc1[N+](=O)[O-])OCO2 (stereo not given)	11	2	-1	-5	91*	-12	33	25*
O=C1CCCC(O)=C1N=Nc1ccc2c(c1)OCO2	-9	-12	2	-5	81*	-8	50	58*
COc1ccc(C(=O)NCC(=O)OCc2ccc([N+](=O)[O-])cc2)cc1	8	-3	6	-19	19	-7	.	.
CCCNC(=O)c1noc2c1CCc1ccccc1-2	9	2	-1	-16	11	-4	.	.
O=C1NCCCN1Cc1ccc(F)cc1Cl	4	-12	2	.	.	.	.	.
CCN(CC)CCNC(=O)c1nn(-c2ccc(Cl)cc2)c2c1CCc1cc(OC)ccc1-2	-25	.	28	.	.	.	.	.
COc1ccc(CN2C(=O)NC3(CCOc4ccccc43)C2=O)cc1F (stereo not given)	9	18	10	-27	12	-4	.	.
COCCOC(=O)C1=C(C)NC(C)=C(C(=O)OCCOC)C1/C=C/c1ccccc1OC	8	-8	0	-75	78*	-10	23	-2
O=C(NCc1cccnc1)c1ccc(Cl)cc1[N+](=O)[O-]	-3	-5	6	-16	77*	-21	41	33*
COC(=O)C(=Nc1ccccc1)/C(C(=O)C(=O)N(C)c1ccccc1)=C(\O)c1ccccc1	-19	-2	7	-6	10	-14	.	.
O=C1C(=O)c2ccccc2C(O)=C1CCCCl	.	-2	.	-10	80*	-7	77*	96*
O=C(O)c1ccc(N/N=C/c2ccc(-c3cccc(Cl)c3)o2)cc1	31	-1	35	1	6	1	.	.
CCOn1c(=O)c(-c2ccc(OC)cc2)[n+]([O-])c2ccccc21	-2	11	2	-15	121*	-19	35	38*
COc1ccc(-c2csc3nc(C)nc(N4CCCCC4)c23)cc1OC	5	-3	1	-21	16	-14	.	.
COc1ccc(-c2oc3ncnc(NCCN4CCOCC4)c3c2-c2ccc(OC)cc2)cc1	.	-13	.	-34	17	-27	.	.
COCCNC(=O)C1CC(=O)N(c2ccc(OC)cc2)C1c1ccc(OC)cc1 (stereo not given)	-10	-4	0	-50	4	-33	.	.
O=C(c1cnn2c(C(F)(F)F)cc(-c3ccco3)nc12)N1CCCCCC1	-8	3	3	-15	25	-15	.	.
CCN1CCN(C2=C(NS(=O)(=O)c3ccc(Br)cc3)C(=O)c3ccccc3C2=O)CC1	-11	-8	3	-25	95*	-8	70*	88*
CN(C(=O)CSc1nnc(-c2ccccc2F)o1)c1ccccc1	-10	.	1	-17	11	-4	.	.
CN(C)CCCNc1ccc(-c2nn(C)c(=O)c3ccccc23)cc1[N+](=O)[O-]	13	-5	1	-12	118*	-9	31	40*
N/N=C1\CCCc2nonc21	0	-9	8	-2	22	5	.	.
Cc1cc(NC(=O)C2CC(=O)OC2c2ccccc2)no1 (stereo not given)	0	-12	20	-5	2	-4	.	.
O=C(CN1C2=NCCCN2c2ccccc21)c1ccc([N+](=O)[O-])cc1	-18	-4	5	-15	87*	-16	58*	62*
O=c1c[n+]([O-])c2ccccc2n1OCc1ccccn1	-2	-6	5	-8	129*	6	40	55*
N#CC(C#N)=Cc1c[nH]c(=O)c(C#N)c1Nc1ccccc1	-10	.	2	4	88*	10	44	62*
SMILES	TAAR1 antagonist	GPR7 antagonist	TAAR1 agonist	OX1R antag-1	OX1R antag-2	CHO parental Ca	OX1R HTRF confirm	CHO-K1 HTRF
O=[N+]([O-])c1ccc(NCCCN2CCOCC2)c([N+](=O)[O-])c1	0	-11	2	-13	171*	9	46	72*
Cc1ccc2c(CN3CCN(Cc4ccc5c(c4)OCO5)CC3)cc(=O)oc2c1C	-26	-17	-1	-18	16	-20	.	.
Cc1coc2c1c(C)cc1oc(=O)c(CC(=O)N[C@@H](CC(C)C)C(=O)O)c(C)c12	-6	-2	0	0	16	-2	.	.
CN1CCN(C2=C(NS(=O)(=O)c3ccccc3)C(=O)c3ccccc3C2=O)CC1	.	-9	.	-23	96*	-16	74*	90*
Clc1ccccc1C1CC(c2ccccc2)Nc2ncnn21 (stereo not given)	2	-5	4	-16	79*	-7	22	1
C[n+]1cnc(-c2ccccc2)cc1-c1ccccc1	-10	1	1	-5	85*	14	43	64*
CN(C)c1ccc(/C=c2\sc3n(c2=O)CCCN=3)cc1	3	-4	18	-13	116*	-11	36	31*
Cc1ccc(C)c(OCCC(=O)OCC(=O)NCc2ccccc2)c1	-27	.	-2	-20	16	5	.	.
COc1ccc(-n2nc([N+](=O)[O-])c(=NCCc3ccc(OC)c(OC)c3)n2O)cc1	-20	-2	5	-9	84*	1	46	54*
O=C1c2cccc3cc([N+](=O)[O-])cc(c23)C(=O)N1c1nncs1	-7	.	12	-18	78*	-8	61*	86*
O=C(Nc1ccc(OCc2ccccc2)cc1)Nc1cccnc1	14	12	4	-15	10	3	.	.
O=[N+]([O-])c1ccc(S(=O)(=O)N(CCCN2CCOCC2)Cc2cccs2)cc1	1	5	-1	-24	86*	-23	32	43*
COc1ccc(C(=O)NCCNc2nc3c(C)cccc3cc2C#N)cc1OC	0	-9	10	18	90*	-6	87*	8
COc1cc(-c2c(C#N)c(N)nc3c2CCCC3)ccc1O	-5	-6	7	-29	1	-18	.	.
CC(C)c1ccccc1NC(=O)Cn1c(/C=C/c2ccccc2)nc2ccccc21	.	-9	.	-23	9	-15	.	.
N/C(=N/S(=O)(=O)c1ccccc1)c1cccc([N+](=O)[O-])c1	7	-8	7	-32	90*	13	19	21*
COc1ccc(N2CCN(CCNC(=O)CCS(=O)(=O)c3cccc4nsnc34)CC2)cc1	.	3	.	-17	85*	-6	43	76*
